Data published in paper PMC3288198 (ACS Chemical Biology, 2011).
Read-outs that look alike come from different tables or passages of the source.

Experiments:
HDAC3/N-CoR2 = HDAC3/N-CoR2 (Homo sapiens, UniProt O15379); test: HDAC deacetylase homogenous fluorescence assay, HDAC3; type: biochemical
Outline: (§1)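 Baculovirus-expressed recombinant human enzyme (HDAC3 as HDAC3/N-CoR2 complex) incubated with serially diluted test compound over a 12-point titration. Substrate: acetylated AMC-K(Ac)GL. Deacetylated product cleaved by lysine peptidase to free MCA, read at ex 355/em 460 nm. Data normalised to control plate by plate. IC50 and SD from non-linear regression; Ki via Cheng-Prusoff, Ki = IC50/(1+[S]/Km).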

HDAC5 = HDAC5 (Homo sapiens, UniProt Q9UQL6); test: HDAC deacetylase homogenous fluorescence assay, HDAC5; type: biochemical
Outline: (§2)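 Recombinant human enzyme (HDAC5, 8, 9 baculovirus-expressed) incubated with serially diluted test compound over a 12-point titration. Substrate: trifluoroacetylated AMC-K(TFA)GL. Peptidase development releases MCA, read at ex 355/em 460 nm. Activity normalised to plate controls. IC50 and SD by non-linear regression; Ki by Cheng-Prusoff, Ki = IC50/(1+[S]/Km).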

HDAC8 = molecular target: T1, HDAC8 (Homo sapiens, UniProt Q9BY41); test: HDAC deacetylase homogenous fluorescence assay, HDAC8; type: biochemical
T1 sequence (Q9BY41 1-377): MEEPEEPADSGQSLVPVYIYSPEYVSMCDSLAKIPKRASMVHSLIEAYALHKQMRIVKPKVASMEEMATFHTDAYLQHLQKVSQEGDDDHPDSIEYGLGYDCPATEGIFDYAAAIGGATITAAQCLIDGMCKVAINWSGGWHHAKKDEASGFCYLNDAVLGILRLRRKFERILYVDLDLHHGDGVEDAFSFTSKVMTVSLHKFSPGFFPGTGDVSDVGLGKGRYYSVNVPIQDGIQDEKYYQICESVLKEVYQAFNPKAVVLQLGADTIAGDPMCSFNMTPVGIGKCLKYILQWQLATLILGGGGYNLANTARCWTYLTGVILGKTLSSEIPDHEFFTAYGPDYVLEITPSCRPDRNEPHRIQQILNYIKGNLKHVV
Outline: as §2

HDAC9 = HDAC9 (Homo sapiens, UniProt Q9UKV0); test: HDAC deacetylase homogenous fluorescence assay, HDAC9; type: biochemical
Outline: as §2

HDAC10 = molecular target: T2, HDAC10 (Homo sapiens, UniProt Q969S8); test: HDAC deacetylase homogenous fluorescence assay, HDAC10; type: biochemical
T2 sequence (Q969S8 1-669): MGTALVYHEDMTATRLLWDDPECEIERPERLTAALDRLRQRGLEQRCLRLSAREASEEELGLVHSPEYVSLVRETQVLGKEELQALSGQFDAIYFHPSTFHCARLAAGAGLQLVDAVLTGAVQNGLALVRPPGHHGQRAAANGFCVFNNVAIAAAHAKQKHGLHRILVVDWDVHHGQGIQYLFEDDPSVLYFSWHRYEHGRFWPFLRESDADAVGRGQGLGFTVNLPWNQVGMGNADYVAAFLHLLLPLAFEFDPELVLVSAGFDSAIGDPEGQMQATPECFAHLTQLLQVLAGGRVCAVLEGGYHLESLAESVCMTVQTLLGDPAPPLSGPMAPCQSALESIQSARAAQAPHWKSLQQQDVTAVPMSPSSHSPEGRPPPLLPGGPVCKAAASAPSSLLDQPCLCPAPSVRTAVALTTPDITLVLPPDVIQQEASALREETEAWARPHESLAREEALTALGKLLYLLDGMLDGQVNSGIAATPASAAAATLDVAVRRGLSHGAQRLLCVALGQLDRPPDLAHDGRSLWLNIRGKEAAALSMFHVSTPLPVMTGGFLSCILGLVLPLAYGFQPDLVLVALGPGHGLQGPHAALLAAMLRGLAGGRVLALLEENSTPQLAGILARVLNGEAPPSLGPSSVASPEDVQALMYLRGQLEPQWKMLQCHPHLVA
Outline: as §1

[1] = tested on: non-proliferating PBMC (no mitogen stimulation); test: Viability of resting PBMC; type: cell-based, human
acetylated tubulin = test: Western blot of acetylated tubulin in MV4-11 cells; type: cell-based, human
Outline: (§3)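 MV4-11 cells (10% heat-inactivated FBS, 37°C, 5% CO2) treated with test compound at a range of concentrations. Washed in cold HBSS and lysed 30 min in low-salt Tris pH 7.4 buffer with protease/phosphatase inhibitors and 1 μM TSA, then sonicated. LDS-denatured lysates run on 4–12% gradient gels. Probes: acetyl-H3, acetyl-H4, total H3, acetyl-α-tubulin, tubulin. HRP secondary, ECL read-out.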

[2] = tested on: acetylated histone H3 and H4; test: Western blot of acetylated histone H3/H4 in MV4-11 cells; type: cell-based, human
Outline: as §3

ubiquitinated protein = test: Western blot of total ubiquitinated protein in MV4-11 cells; type: cell-based, human; details: within 3 hr
[3] = read-out: HDAC3 IC50, 12 point titration, acetylated substrate
[4] = read-out: HDAC3 Ki, converted from IC50 using Cheng-Prusoff equation
[5] = read-out: HDAC5 IC50, 12 point titration, trifluoroacetylated substrate
[6] = read-out: HDAC5 Ki, converted from IC50 using Cheng-Prusoff equation
[7] = read-out: HDAC8 IC50, 12 point titration, trifluoroacetylated substrate
[8] = read-out: HDAC8 Ki, converted from IC50 using Cheng-Prusoff equation
[9] = read-out: HDAC9 IC50, 12 point titration, trifluoroacetylated substrate
[10] = read-out: HDAC9 Ki, converted from IC50 using Cheng-Prusoff equation
[11] = read-out: HDAC10 IC50, 12 point titration, acetylated substrate

Sequence of HDAC9 (Q9UKV0 whole entry): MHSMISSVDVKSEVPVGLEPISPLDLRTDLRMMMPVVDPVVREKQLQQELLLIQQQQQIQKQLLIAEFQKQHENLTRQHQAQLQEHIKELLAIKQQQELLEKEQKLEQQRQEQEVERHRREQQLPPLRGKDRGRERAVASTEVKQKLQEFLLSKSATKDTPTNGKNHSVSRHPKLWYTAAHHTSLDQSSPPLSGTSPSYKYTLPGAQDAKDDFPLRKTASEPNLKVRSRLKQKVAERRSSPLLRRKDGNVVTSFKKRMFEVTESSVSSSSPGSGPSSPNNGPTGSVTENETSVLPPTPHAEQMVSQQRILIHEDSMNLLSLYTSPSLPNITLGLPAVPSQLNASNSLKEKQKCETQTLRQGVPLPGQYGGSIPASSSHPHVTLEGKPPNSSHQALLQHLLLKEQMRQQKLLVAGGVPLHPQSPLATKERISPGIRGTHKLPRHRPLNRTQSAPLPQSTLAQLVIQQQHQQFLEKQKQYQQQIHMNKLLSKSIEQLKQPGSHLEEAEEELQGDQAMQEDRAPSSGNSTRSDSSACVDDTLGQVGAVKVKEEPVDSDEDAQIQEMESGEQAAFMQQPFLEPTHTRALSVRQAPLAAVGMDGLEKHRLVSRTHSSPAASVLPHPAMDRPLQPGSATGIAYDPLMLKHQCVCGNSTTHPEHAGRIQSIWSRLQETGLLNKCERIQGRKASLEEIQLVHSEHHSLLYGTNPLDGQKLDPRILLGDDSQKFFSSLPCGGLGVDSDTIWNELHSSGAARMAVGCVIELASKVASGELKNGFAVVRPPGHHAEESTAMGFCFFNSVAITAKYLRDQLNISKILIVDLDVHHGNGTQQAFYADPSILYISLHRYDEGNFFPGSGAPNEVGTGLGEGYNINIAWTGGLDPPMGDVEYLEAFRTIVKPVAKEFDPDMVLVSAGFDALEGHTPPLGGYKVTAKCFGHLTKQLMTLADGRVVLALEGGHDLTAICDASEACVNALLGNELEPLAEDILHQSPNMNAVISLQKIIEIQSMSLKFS
Sequence of HDAC5 (Q9UQL6 whole entry): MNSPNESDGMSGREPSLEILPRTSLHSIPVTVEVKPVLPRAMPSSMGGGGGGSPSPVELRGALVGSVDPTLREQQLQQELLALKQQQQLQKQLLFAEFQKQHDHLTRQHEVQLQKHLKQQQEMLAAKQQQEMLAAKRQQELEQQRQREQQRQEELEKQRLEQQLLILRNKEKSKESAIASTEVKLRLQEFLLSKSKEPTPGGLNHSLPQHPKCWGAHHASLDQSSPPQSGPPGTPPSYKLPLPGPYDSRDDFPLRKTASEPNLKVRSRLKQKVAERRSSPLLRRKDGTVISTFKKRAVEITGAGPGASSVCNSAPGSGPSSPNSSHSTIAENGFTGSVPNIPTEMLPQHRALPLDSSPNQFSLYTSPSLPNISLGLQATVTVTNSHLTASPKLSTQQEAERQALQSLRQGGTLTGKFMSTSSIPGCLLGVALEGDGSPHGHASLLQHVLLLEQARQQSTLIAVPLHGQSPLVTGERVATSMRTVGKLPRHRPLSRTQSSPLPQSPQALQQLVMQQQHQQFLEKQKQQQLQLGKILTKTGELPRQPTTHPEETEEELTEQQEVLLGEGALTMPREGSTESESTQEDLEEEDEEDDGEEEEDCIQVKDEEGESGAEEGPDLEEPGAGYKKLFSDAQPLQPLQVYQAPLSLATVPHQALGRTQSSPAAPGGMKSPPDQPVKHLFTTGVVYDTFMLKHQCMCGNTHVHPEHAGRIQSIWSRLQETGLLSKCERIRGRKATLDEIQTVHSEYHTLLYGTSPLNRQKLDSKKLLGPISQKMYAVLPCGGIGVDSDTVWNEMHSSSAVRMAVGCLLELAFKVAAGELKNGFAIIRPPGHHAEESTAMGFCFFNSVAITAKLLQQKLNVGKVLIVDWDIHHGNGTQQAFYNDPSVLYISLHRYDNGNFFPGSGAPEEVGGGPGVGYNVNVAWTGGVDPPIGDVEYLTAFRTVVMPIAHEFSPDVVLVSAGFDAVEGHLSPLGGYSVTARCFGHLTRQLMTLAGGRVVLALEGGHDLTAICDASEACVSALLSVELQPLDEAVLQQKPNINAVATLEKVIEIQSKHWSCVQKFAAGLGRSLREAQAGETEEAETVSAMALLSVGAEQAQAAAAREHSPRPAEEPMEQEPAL
Sequence of HDAC3/N-CoR2 (O15379 whole entry): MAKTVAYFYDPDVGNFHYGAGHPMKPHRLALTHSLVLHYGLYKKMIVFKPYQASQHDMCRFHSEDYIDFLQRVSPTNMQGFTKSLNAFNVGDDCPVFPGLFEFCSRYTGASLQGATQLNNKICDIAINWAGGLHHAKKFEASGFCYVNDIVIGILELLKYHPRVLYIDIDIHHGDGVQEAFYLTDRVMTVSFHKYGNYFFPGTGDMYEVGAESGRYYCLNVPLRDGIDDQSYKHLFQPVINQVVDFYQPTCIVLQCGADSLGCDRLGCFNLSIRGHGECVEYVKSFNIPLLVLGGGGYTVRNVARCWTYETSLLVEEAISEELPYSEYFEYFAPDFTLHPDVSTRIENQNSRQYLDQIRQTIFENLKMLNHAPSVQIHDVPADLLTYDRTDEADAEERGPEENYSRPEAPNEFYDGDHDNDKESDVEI
Sequence of HDAC3/N-CoR2 (Q9Y618 395-489 partner limits assumed): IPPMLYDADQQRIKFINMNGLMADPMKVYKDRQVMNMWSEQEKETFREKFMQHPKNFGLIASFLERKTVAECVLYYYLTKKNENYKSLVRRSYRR

Row | SMILES | IC50 (HDAC3/N-CoR2; [3]) [nM] | Ki (HDAC3/N-CoR2; [4]) [nM] | IC50 (HDAC5; [5]) [nM] | Ki (HDAC5; [6]) [nM] | IC50 (HDAC8; [7]) [nM] | Ki (HDAC8; [8]) [nM] | IC50 (HDAC9; [9]) [nM] | Ki (HDAC9; [10]) [nM] | IC50 (HDAC10; [11]) [nM] | IC50 (HDAC3/N-CoR2) [nM] | IC50 (HDAC5) [nM] | Ki (HDAC5) [nM] | IC50 (HDAC8) [nM] | IC50 (HDAC9) [nM] | IC50 (HDAC10) [nM] | Ki (HDAC10) [nM] | further results
1 | OC[C@H]1O[C@H]([S-])[C@H](O)[C@@H](O)[C@@H]1O.[Au+] [Aurothioglucose, 1-thio-D-glucopyronaose gold salt] | 11500 ± 3200 | 1230 | 720 ± 500 | 390 | 1400 ± 300 | 1110 | 2800 ± 100 | 1190 | 4900 ± 1500 |  |  |  |  |  |  |  | Ki (HDAC10; read-out: HDAC10 Ki, converted from IC50 using Cheng-Prusoff equation): 2160 nM
2 | O=c1c2ccccc2[se]n1-c1ccccc1 [Ebselen, 2-phenyl-1,2-benzisoselenazol-3(2H)-one] |  |  |  |  |  |  |  |  |  | 2100 ± 1500 | 780 ± 100 | 420 | 350 ± 200 | 970 ± 500 | 950 ± 400 | 420 | Ki (HDAC3/N-CoR2): 230 nM
3 | NC(N)=Nc1ccc2[nH]c3c(c2c1)C[C@@]1(O)[C@H]2Cc4ccc(O)c5c4[C@@]1(CCN2CC1CC1)[C@H]3O5 [GNTI, guanidinyl-naltrindole di-trifluoroacetate] | 22700 ± 3100 | 2430 | 700 ± 100 | 380 | 2000 ± 400 | 1580 | 12300 ± 1700 | 5230 | > 180000 |  |  |  |  |  |  |  | 
4 | O=C1C(SCCO)=C(SCCO)C(=O)c2ccccc21 [NSC-95397, 2,3-bis[(2-Hydroxyethyl)thio]-1,4-naphthoquinone] |  |  |  |  |  |  |  |  |  | > 100000 | 3100 ± 200 | 1680 | 1300 ± 100 | 4800 ± 1400 | 14500 ± 1500 | 6400 | Ki (HDAC8): 1030 nM; Ki (HDAC9): 2040 nM; effect on resting (non-proliferating) PBMC viability [1]: inactive; effect on resting (non-proliferating) PBMC viability ([1]; listed as NSC): not affected; induction of acetylated tubulin (acetylated tubulin): induces hyperacetylated tubulin; effect on acetylated histone H3/H4 levels [2]: without an increase in acetylated histone levels; total ubiquitinated protein level (ubiquitinated protein): increase in total ubiquitinated protein level
5 | COc1ccc2c(c1)CC[C@@H]1[C@@H]2CC[C@]2(C)[C@@H](NCCCCCCN3C(=O)C=CC3=O)CC[C@@H]12 [U-73122, 1-[6-[[(17beta)-3-methoxyestra-1,3,5([10])-trien-17-yl]amion]hexyl]-1H-pyrrole-2,5-dione] | 6200 ± 4000 | 660 | 10500 ± 7400 | 5680 | 10900 ± 3100 | 8630 | 29800 ± 5600 | 12700 | > 100000 |  |  |  |  |  |  |  | 
